{
  "source": "paper PMC3841333",
  "about": "(Theranostics, 2013)",
  "key": {"[1]": {"tested_on": "U87MG gliomas", "details": "xenografted U87MG model; cited from earlier work"}, "[2]": {"tested_on": "VEGF and PDGF receptor families", "details": "in vitro; cited from earlier work"}, "[3]": {"tested_on": "MDA-MB-435 tumors", "test": "Tumor immunohistochemistry", "type": "in vivo, athymic nude mice", "outline": "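Fat-pad MDA-MB-435 tumors came from mice given vehicle or oral test compound (12.5 mg/kg twice daily) and were harvested on days -1, 1, 4 and 11. Frozen 5 μm OCT sections were fixed in ice-cold acetone (10 min) and blocked in 10% goat serum (30 min). They were stained 1 h with hamster anti-integrin β3 and rat anti-CD31 (1:100), then Cy3/FITC secondaries (1:100), and read by fluorescence microscopy. H&E sections were examined for blood vessels.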"}, "[4]": {"tested_on": "pre-clinical tumor models", "details": "variety of pre-clinical tumor models; cited from earlier work"}, "[5]": {"tested_on": "PC-3 prostate tumors", "details": "xenografted PC-3 model; cited from earlier work"}, "[6]": {"tested_on": "integrin αvβ3", "test": "^99mTc-3P-RGD2 SPECT/CT tumor uptake during linifanib therapy, MDA-MB-435 model", "type": "in vivo, athymic nude mice", "outline": "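Size-matched groups (n = 5; mean tumor 180 ± 90 mm3) of female nude mice with fat-pad MDA-MB-435 tumors received vehicle (0.15% HPMC, 2% ethanol, 5% Tween 80, 20% PEG400, 73% saline) or test compound at 12.5 mg/kg orally twice daily (>8 h apart) from day 0. Radiotracer (>95% radiochemical purity, in saline) was given i.v. Multi-pinhole SPECT/CT on days -1, 1, 4 and 11 was quantified as %ID and %ID/cm3.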"}, "[7]": {"tested_on": "integrin αvβ3 and αvβ5", "details": "low concentrations; cited from earlier work"}, "[8]": {"tested_on": "tumor", "details": "2 days after sunitinib therapy; cited from earlier work"}, "[9]": {"tested_on": "tumors", "details": "cited from earlier work"}, "[10]": {"details": "12.5 mg/kg orally twice daily, as early as 24 h, SPECT/CT quantification, n = 5"}},
  "data": [
    {"compound": "Cc1ccc(F)c(NC(=O)Nc2ccc(-c3cccc4[nH]nc(N)c34)cc2)c1", "note": "[linifanib]", "values": [
      {"measurement": "tumor uptake (%ID and %ID/cm^3) and T/M ratios of ^99mTc-3P-RGD2 after linifanib treatment", "setting": "[1]", "value": "significant decrease"},
      {"measurement": "phosphorylation of members of VEGF and PDGF receptor families", "setting": "[2]", "value": "inhibit the phosphorylation"},
      {"measurement": "blood vessel density", "setting": "[3]; H&E staining of tumor slices, within 24 h after initiation of linifanib therapy", "value": "dramatically reduced"},
      {"measurement": "integrin αvβ3 on neovasculature", "setting": "[3]; IHC staining of tumor slices, after 24 h of linifanib therapy", "value": "disappeared almost completely"},
      {"measurement": "tumor cell integrin αvβ3 expression level", "setting": "[3]; IHC staining of tumor slices, during the 11-day period of linifanib therapy", "value": "decreased steadily"},
      {"measurement": "effect on tumors in vivo", "setting": "[4]", "value": "pronounced regression of tumors"},
      {"measurement": "tumor volume or tumor uptake of ^99mTc-3P-RGD2 after linifanib treatment", "setting": "[5]", "value": "no significant changes"},
      {"measurement": "%ID tumor uptake of ^99mTc-3P-RGD2 in linifanib-treated group", "setting": "[6]; [10]", "value": "dramatic reduction"},
      {"measurement": "%ID/cm^3 tumor uptake of ^99mTc-3P-RGD2 in linifanib-treated group", "setting": "[6]; [10]", "value": "dramatic reduction"},
      {"measurement": "tumor uptake (%ID and %ID/g) of ^99mTc-3P-RGD2 in linifanib-treated group", "setting": "[6]; over the next 10 days after the first 24 h of linifanib therapy", "value": "steady tumor uptake reduction"}
    ]},
    {"compound": "Cilengitide", "values": [
      {"measurement": "effect on tumor growth and angiogenesis", "setting": "[7]", "value": "stimulate tumor growth and angiogenesis"}
    ]},
    {"compound": "CCN(CC)CCNC(=O)c1c(C)[nH]c(/C=C2\\C(=O)Nc3ccc(F)cc32)c1C", "note": "[sunitinib]", "values": [
      {"measurement": "tumor uptake of [^18F]AH111585 after sunitinib therapy", "setting": "[8]", "value": "significantly reduced"}
    ]},
    {"compound": "Cc1nc(Nc2ncc(C(=O)Nc3c(C)cccc3Cl)s2)cc(N2CCN(CCO)CC2)n1", "note": "[dasatinib]", "values": [
      {"measurement": "uptake of ^64Cu-DOTA-RGD in the treated tumors", "setting": "[9]", "value": "significantly reduce"}
    ]}
  ]
}
